Experimental data from publication PMC8419023 (Structure (London, England : 1993), 2021).
No end group written: not given here.

How the values were obtained:
cyclin A = experiment: GST pull down, cyclin A in isolation; assay type: binding, human; settings: HEPES pH 7.5; 1 h, 4°C; SDS-PAGE; two experiments; Figure 1C
Procedure, shortened: (§1)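 Bacterially expressed proteins: CDK2 (1–298) as a GST fusion, cyclin A (1–432 or 173–432) as a 6XHis fusion. […] Incubated 1 h at 4 °C with mild agitation, washed three times in binding buffer, and bound material analysed by SDS-PAGE; repeated 2–3 times.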

CDK2 = experiment: GST pull down, CDK2 in isolation; assay type: binding, human; settings: HEPES pH 7.5; 1 h, 4°C; SDS-PAGE; two experiments; Figure 1C
CDK2-cyclin A [1] = target: CDK2-cyclin A (Homo sapiens, UniProt P20248+P24941); experiment: GST pull down, CDK2-cyclin A; assay type: binding; settings: 1 h, 4°C, SDS-PAGE, two experiments; for binding of GST-tagged Skp2 N-terminal fragments to CDK2-cyclin A^1−432: GST pull-down, Figure 4B; for binding of N-terminal deletions to GST:CDK2-cyclin A: GST CDK2-cyclin A^173−432 with Skp1-Skp2 deletions, Figure 1D
Procedure, shortened: as §1

CDK2-cyclin A [2] = settings: ref Ji et al., 2006; cited from earlier work
[3] = target: CDK2-cyclin A (Surface 2, hydrophobic patch); experiment: Fluorescence polarization displacement of FITC-p27^27−36 from CDK2-cyclin A; assay type: binding, human; settings: 25 nM FITC-p27^27−36, CDK2-cyclin A 6.25 μM, HEPES pH 7.5, 30 min, N=4
CDK2-cyclin A^173−432 = experiment: Protein kinase assay, Bora^1−224 phosphorylation by CDK2-cyclin A; assay type: biochemical, human; settings: 3 nM CDK2-cyclin A, 30°C, 30 min, Figure 7A

## GST-Skp2^1−424: GST-tagged full-length Skp2
Cyclin A
  pull down of cyclin A in isolation: could also pull down cyclin A in isolation
CDK2
  pull down of CDK2 in isolation: not CDK2 in isolation

## Skp2^28−43: GST-tagged Skp2 fragment 28–43 (KTSELLSGMGVSALEK; also: GST-tagged (end not given here))
CDK2-cyclin A [1]
  binding of GST-tagged Skp2 N-terminal fragments to CDK2-cyclin A^1−432: did abolish binding

## Skp2^1−29: GST-tagged Skp2 fragment 1–29 (MHRKHLQEIPDLSSNVATSFTWGWDSSKT; also: GST-tagged (end not given here))
CDK2-cyclin A [1]
  binding of GST-tagged Skp2 N-terminal fragments to CDK2-cyclin A^1−432: A major loss of binding to CDK2-cyclin A

## Skp2^17−43: GST-tagged Skp2 fragment 17–43 (ATSFTWGWDSSKTSELLSGMGVSALEK; also: GST-tagged (end not given here))
CDK2-cyclin A [1]
  binding of GST-tagged Skp2 N-terminal fragments to CDK2-cyclin A^1−432: did not affect binding to CDK2-cyclin A

## p21: CDK inhibitor p21
CDK2-cyclin A [2]
  competition with the N-terminus of Skp2: compete with the N-terminus of Skp2 for binding to CDK2-cyclin A

## Skp2^Δ1−28: Skp2 with residues 1 to 28 deleted
CDK2-cyclin A [1]
  binding of N-terminal deletions to GST:CDK2-cyclin A: caused a decrease in CDK2-cyclin A binding

## Skp2^Δ1−16: Skp2 with residues 1 to 16 deleted
CDK2-cyclin A [1]
  binding of N-terminal deletions to GST:CDK2-cyclin A: had no effect on CDK2-cyclin A binding

## Skp2^1−424: full-length Skp2 in complex with Skp1
[3]; Figure 3E
  IC50: 5.3 µM
[3]; Figure 4F
  IC50: 5.8 µM
CDK2-cyclin A^173−432; 10 μM Bora^1–224, 0.75 mM ATP [γ−^32P], pH 7.5, phosphoimager
  concentration for complete inhibition of Bora phosphorylation: 10 µM
CDK2-cyclin A^173−432; Bora^1–224
  inhibition of phosphorylation of RxL containing substrate (in words): completely inhibit Bora phosphorylation in vitro in a manner dependent on its N-terminus
